Experimental data from article PMC9057237 (RSC Advances, 2020).

Columns and labels:
MTT cell viability assay = format: cell-based, rat; settings: rat, RBL-2H3 cells
Summary of the method: (§1)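 Cells grown in DMEM with 10% FBS, penicillin (100 U mL−1) and streptomycin (100 μg mL−1) at 37 °C under humidified 5% CO2. Pure compounds tested at 1 to 400 μM; viability read by MTT assay. Mean, n = 3, relative to untreated (DMSO) control.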

human neutrophils [1] = assay: Elastase release in fMLF/cytochalasin B-induced human neutrophils; format: cell-based; settings: for inhibition at 10 µM / IC50: Homo sapiens, Neutrophil; for inhibition at 10 µM: read-out: Elastase release % Inhibition; for IC50: read-out: Elastase release IC50
Summary of the method: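 Neutrophils isolated from venous blood of healthy adult volunteers aged 20–30 years. Release from activated cells measured with MeO-Suc-Ala-Ala-Pro-Val-p-nitroanilide as elastase substrate. Pure compounds tested at 0.3–10 μM. LY294002 as positive control. Mean ± S.E.M., n = 3–6, vs 0.1% DMSO control; IC50 is the concentration giving 50% inhibition.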

human neutrophils [2] = assay: Superoxide anion generation in fMLF/cytochalasin B-induced human neutrophils; format: cell-based; settings: for IC50: read-out: Superoxide anion generation IC50
Summary of the method: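 Human neutrophils taken from venous blood of healthy volunteers aged 20–30 years. Superoxide from activated cells measured as ferricytochrome c reduction. Pure compounds tested at 0.3–10 μM. Mean ± S.E.M., n = 3–6, vs 0.1% DMSO control; IC50 is the concentration giving 50% inhibition.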

neutrophil elastase (NE) = target: T1, neutrophil elastase (NE) (Homo sapiens, UniProt P08246); assay: Cell-free elastase enzymatic activity assay; format: biochemical; settings: read-out: Inhibition of elastase enzyme activity
T1 sequence (P08246 30-247 limits assumed): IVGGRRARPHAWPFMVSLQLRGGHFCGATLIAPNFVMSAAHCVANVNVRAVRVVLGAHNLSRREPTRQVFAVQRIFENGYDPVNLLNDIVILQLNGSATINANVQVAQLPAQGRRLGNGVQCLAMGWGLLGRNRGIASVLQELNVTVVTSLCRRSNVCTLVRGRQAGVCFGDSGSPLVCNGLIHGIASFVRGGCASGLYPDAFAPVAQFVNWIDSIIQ
Summary of the method: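 Neutrophils (6 × 10^5 cells per mL) preheated 5 min at 37 °C with CaCl2 (1 mM), primed with CB (1.5 μg mL−1) for 2 min, then fMLF (0.1 μM) to release elastase. Cell-free supernatant taken after centrifugation (1000g, 5 min, 4 °C), warmed to 37 °C and given test compound (10 μM) or DMSO for 2 min. MeO-Suc-Ala-Ala-Pro-Val-p-nitroanilide (100 μM) added for 10 min; A405 read. Mean ± S.E.M., n = 4; t-test.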

SARS-CoV-2 M^pro = settings: read-out: M^pro inhibition IC50; cited from earlier work
[3] = test system: human neutrophil elastase; settings: read-out: Human neutrophil elastase IC50; previous study; cited from earlier work
RBL-2H3 cells [4] = assay: MTT cell viability assay; format: cell-based, rat; settings: 100 μM; MTT
Summary of the method: as §1

RBL-2H3 cells [5] = assay: Antigen-induced degranulation; format: cell-based, rat; settings: for % Inhibition of antigen-induced degranulation: mean ± SEM
RBL-2H3 cells [6] = assay: A23187-induced degranulation; format: cell-based, rat; settings: mean ± S.E.M.
[7] = Homo sapiens, Neutrophil, read-out: Superoxide anion generation % Inhibition
[8] = at 10 μM, fMLF/CB-induced human neutrophils, mean ± S.E.M.

Compound	inhibition at 10 µM (human neutrophils [1])	IC50 (human neutrophils [1])	viability at 100 µM (MTT cell viability assay)	inhibition at 10 µM (human neutrophils [2]; [7])	IC50 (human neutrophils [2]; Homo sapiens, Neutrophil)	inhibition at 10 µM (neutrophil elastase (NE))	also measured
CN1CCCC(n2nc(Cc3ccc(Cl)cc3)c3ccccc3c2=O)CC1 (stereo not drawn) [Azelastine, reference compound]							viability at 20 µM (MTT cell viability assay): > 90%
COc1cc(O)c2c(=O)c(OC)c(-c3ccc(O)cc3)oc2c1 [Compound 7, kumatakenin]	22.9 ± 4.29%	> 10 µM	> 90%	24.1 ± 2.75%	> 10 µM	20.3 to 27.1%	
COc1cc(O)c2c(=O)c(OC)c(-c3ccc(O)c(OC)c3)oc2c1 [Compound 9, pachypodol]	31.6 ± 5.02%	> 10 µM	> 90%	67.5 ± 4.55%	6.07 ± 0.65 µM	20.3 to 27.1%	
O=c1c(-c2ccc(O)cc2)coc2cc(O)cc(O)c12 [Genistein, reference compound]	31.6 ± 7.29%	16.3 ± 4.26 µM			1.52 ± 0.17 µM		inhibition at 3 µM (human neutrophils [2]; [7]): 67%
O=c1cc(-c2ccc(O)c(-c3c(O)cc(O)c4c(=O)cc(-c5ccc(O)cc5)oc34)c2)oc2cc(O)cc(O)c12 [amentoflavone]							IC50 (SARS-CoV-2 M^pro): 8.3 µM
penduletin [Compound 8]							IC50 [3]: 65.4 µM; Elastase release % Inhibition (human neutrophils [1]; [8]): 33.00 ± 7.94%; % Viability, RBL-2H3 (RBL-2H3 cells [4]): >90%; % Inhibition of antigen-induced degranulation (RBL-2H3 cells [5]; 1 μM): 33.9 ± 8.6 %; % Inhibition of antigen-induced degranulation (RBL-2H3 cells [5]; 10 μM): 85.8 ± 5.1 %; IC50 (RBL-2H3 cells [5]; read-out: Antigen-induced degranulation IC50): 3.8 µM; Superoxide anion generation % Inhibition (human neutrophils [2]; [8]): 73.76 ± 5.24%; % Inhibition of A23187-induced degranulation (RBL-2H3 cells [6]; 1 μM): 4.8 ± 3.9%; % Inhibition of A23187-induced degranulation (RBL-2H3 cells [6]; 10 μM): 25.1 ± 7.3%
